# High-throughput results (PubChem)
# The list is not random: actives were taken first. Their share in the collection is about 1.1%.
# Arr AP2 block – blocks beta-arrestin peptide binding to AP2 adaptin; inhibition, % at 10 µM; FITC-arrestin peptide / GST-AP2 beads, flow cytometry; AP2 beta2 appendage carries R879A mutation; 0.31% of 340,000 active; AID 504490;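 active = inhibition above a set limit, near 3 SD of compounds lacking own fluorescence, cut at about 54% in these data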;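 also: plate controls were DMSO wells for no effect and 5 µM unlabelled arrestin peptide for full effect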
#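 System: GST-AP2 R879A glutathione beads | Also added: FITC-arrestin peptide, 50 nM | Times: 12 min plus 1 h, RT | Signal: Bead flow cytometry, FITC channel | Buffer or medium: PBS with 0.05% Tween 20 and 0.1% BSA | Read-out basis: Percent drop in bead-associated FITC signal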
# GASC-1 inh – inhibitors of human GASC-1 (JMJD2C) demethylase | Q9H3R0 | GST-JMJD2C(1-420) H3K9me3 demethylation, DELFIA europium | inhibition, % at 2.35 µM | 0.069% of 330,000 active | AID 2099;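 active = more than half of a compound's replicate wells show inhibition beyond 50%, single wells judged on their own value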;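 also: signal counts dimethyl H3K9 product captured on neutravidin plate; 0% = median of DMSO wells and 100% = 0.3 times that DMSO median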
# SENP1 inh – SENP1 (human) catalytic domain inhibition | Q9P0U3 | recombinant SENP1 catalytic domain, CyPet-SUMO1-YPet FRET cleavage | inhibition, % at 10 µM | 0.21% of 360,000 active | AID 624204;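 active = inhibition at least 30% at 10 µM, raw YFP signal under a set limit, fluorescence ratio 0.5 to 1.5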;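 also: 0% = enzyme with DMSO and 100% = no enzyme wells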
#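 Material – human SENP1 catalytic domain · Input – SENP1 enzyme, 20 pM final · Compound dosing – single concentration of 10 µM compound, 0.5% DMSO final · Timing – enzyme reaction for 50 min at room temperature, dark · Measured by – FRET fluorescence in CFP and YFP emission channels · Control set – no-enzyme wells low, DMSO-plus-enzyme wells high control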
# FAS TE block – blocks the thioesterase domain of human fatty acid synthase | 0.67% of 360,000 active | inhibition, % at 15 µM | P49327 | AID 602261 | recombinant FAS-TE, OMFH fluorogenic substrate, fluorescence endpoint;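 active = compounds whose normalised, plate-corrected inhibition of enzyme fluorescence in the single-dose primary screen is 50% or more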;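 also: 0% = DMSO with enzyme and 100% = substrate without enzyme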
# Target sequence (P49327 whole entry, looked up, the tested form may be a part): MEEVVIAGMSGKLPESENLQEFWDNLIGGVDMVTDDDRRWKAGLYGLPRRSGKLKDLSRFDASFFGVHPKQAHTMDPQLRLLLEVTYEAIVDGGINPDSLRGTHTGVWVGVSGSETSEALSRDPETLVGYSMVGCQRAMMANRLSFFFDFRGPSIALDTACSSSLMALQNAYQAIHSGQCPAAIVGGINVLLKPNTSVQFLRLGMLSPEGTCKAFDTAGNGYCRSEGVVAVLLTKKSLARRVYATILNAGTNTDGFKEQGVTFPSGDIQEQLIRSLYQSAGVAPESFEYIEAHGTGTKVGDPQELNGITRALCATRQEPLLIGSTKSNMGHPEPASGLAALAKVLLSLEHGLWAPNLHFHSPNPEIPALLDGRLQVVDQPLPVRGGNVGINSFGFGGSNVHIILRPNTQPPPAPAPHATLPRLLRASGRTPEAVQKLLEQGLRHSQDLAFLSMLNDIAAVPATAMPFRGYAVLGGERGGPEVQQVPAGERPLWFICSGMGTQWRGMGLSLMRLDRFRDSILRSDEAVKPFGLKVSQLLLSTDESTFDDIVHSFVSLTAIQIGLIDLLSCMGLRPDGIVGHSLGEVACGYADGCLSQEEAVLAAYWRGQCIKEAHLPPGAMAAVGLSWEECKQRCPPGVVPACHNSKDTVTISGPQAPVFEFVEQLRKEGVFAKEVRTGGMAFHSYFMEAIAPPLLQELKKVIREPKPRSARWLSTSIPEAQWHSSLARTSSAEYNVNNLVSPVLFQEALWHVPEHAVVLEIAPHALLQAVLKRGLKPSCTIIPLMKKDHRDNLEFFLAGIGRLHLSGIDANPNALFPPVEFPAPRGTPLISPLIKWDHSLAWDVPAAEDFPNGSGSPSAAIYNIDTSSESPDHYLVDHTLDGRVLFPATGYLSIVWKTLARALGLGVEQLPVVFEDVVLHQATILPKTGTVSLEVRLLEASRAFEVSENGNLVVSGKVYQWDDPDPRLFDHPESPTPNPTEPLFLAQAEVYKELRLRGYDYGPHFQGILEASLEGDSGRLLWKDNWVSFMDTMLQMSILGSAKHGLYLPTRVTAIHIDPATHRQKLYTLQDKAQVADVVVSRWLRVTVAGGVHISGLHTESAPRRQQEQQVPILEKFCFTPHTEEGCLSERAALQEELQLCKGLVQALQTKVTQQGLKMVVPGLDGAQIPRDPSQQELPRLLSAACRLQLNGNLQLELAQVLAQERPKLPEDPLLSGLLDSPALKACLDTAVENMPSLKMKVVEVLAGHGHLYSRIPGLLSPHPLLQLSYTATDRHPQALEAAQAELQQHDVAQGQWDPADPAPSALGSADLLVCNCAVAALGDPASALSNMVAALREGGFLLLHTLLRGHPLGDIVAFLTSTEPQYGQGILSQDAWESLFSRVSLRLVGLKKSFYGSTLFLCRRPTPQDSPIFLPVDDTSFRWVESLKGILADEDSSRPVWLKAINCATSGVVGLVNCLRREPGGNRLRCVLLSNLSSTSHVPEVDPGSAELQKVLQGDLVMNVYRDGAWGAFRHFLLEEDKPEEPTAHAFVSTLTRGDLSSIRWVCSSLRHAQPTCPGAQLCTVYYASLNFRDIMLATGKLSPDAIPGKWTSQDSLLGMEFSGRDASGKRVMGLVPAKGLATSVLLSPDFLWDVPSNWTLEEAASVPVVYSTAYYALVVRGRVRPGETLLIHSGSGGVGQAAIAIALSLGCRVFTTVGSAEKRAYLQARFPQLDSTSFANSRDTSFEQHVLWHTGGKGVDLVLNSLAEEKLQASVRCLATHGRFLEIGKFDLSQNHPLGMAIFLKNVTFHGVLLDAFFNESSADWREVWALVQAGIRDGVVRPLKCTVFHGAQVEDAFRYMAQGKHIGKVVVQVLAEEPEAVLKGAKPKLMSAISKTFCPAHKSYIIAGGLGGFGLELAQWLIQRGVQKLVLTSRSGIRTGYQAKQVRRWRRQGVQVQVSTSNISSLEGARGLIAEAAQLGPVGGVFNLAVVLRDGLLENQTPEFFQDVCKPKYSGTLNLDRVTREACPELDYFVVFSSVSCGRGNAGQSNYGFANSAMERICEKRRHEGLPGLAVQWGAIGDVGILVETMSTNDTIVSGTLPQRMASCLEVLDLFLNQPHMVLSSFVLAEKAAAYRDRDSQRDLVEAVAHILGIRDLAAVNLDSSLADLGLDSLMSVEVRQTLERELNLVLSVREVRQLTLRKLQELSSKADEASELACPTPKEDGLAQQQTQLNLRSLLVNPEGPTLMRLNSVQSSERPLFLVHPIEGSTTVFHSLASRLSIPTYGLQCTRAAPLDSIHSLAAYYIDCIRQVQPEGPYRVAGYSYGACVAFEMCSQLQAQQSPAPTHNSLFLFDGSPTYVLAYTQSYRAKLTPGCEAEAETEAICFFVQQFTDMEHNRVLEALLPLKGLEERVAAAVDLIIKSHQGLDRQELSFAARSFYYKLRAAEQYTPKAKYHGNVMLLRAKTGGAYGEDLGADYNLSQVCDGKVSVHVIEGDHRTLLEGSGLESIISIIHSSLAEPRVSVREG
# Arr-AP2 CP1 – inhibitors of human beta-arrestin and AP2 interaction | shares compounds with Arr AP2 block | GST-AP2 beads, FITC arrestin peptide binding, flow cytometry; GST-fused beta2-adaptin appendage, R879A mutant | inhibition, % at 10 µM | 2% of 1,300 active | AID 504908;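 active = inhibition above a set limit, roughly 3 SD of non-fluorescent compound noise, cut at about 38% in these data; inactive = inhibition at or below that limit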;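 also: loss of bead fluorescence from 50 nM FITC arrestin peptide bound to appendage; 0% = negative control wells and 100% = excess unlabelled arrestin peptide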
# GST-FITC bead – GST-GSH bead binding interference, counter-screen | shares compounds with Arr AP2 block | GST-fluorescein binding to GSH beads, fluorescence | inhibition, % at 10 µM | 2% of 1,300 active | AID 588338;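 active = inhibition above 50%, about 3 SD of the inhibition seen with non-fluorescent compounds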;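 also: fluorescein maleimide labelled GST captured on 4 micron glutathione beads; higher means more loss of bead fluorescence from quenching or blocked binding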
# An asterisk follows results filed as active; nt = no result shown.
SMILES,Arr AP2 block,GASC-1 inh,SENP1 inh,FAS TE block,Arr-AP2 CP1,GST-FITC bead
Cc1nc2cc(F)ccc2n1C1CCN(S(=O)(=O)c2ccccc2)CC1,-2.7,0.3,1.0,12.9,nt,nt
COc1ccc(N(C(=O)c2ccco2)C(C(=O)NC2CCCCC2)c2cccs2)cc1OC (stereo not given),105.2*,1.5,1.7,-5.1,2.1,-10.5
COc1ccc(S(=O)(=O)N(C)C[C@H]2Oc3ccc(NS(=O)(=O)c4cn(C)cn4)cc3C(=O)N([C@H](C)CO)C[C@@H]2C)cc1,73.0*,nt,1.3,-11.5,0.2,-3.4
Cc1cc(C)cc(NC(=O)Nc2cnccn2)c1,7.8,2.7,-0.4,-0.9,-7.2,0.3
Cc1ccc(S(=O)(=O)N2CCN(C(=O)CSc3nc(N)cc(=O)[nH]3)CC2)c(C)c1,2.5,-14.7,-7.5,-0.5,nt,nt
COc1ccc(C)cc1NC(=O)Nc1cnccn1,-9.3,-5.0,-0.7,-7.4,2.5,0.4
CC(=O)Nc1ccc(N(C(=O)c2cnccn2)C(C(=O)NC2CCCCC2)c2ccc(O)cc2)cc1 (stereo not given),-1.7,6.2,7.4,-4.5,nt,nt
O=C(c1ccco1)N(Cc1cc2ccccc2[nH]c1=O)C1CCCCC1,79.4*,3.6,-8.5,-12.9,16.6,-9.4
COc1ccc(NC(=O)Cc2nnc(N)s2)cc1,15.5,-3.8,-14.0,-8.3,nt,nt
C/C(=N/NC(=O)c1cc(C2CC2)[nH]n1)c1cccs1,-2.4,-8.9,2.7,-7.8,nt,nt
CC(C)CN1CCC(=O)N(CCOc2ccccc2)CC1,56.9*,3.6,1.1,-6.6,9.2,-1.5
COc1ccc(NC(=O)Nc2cnccn2)cc1OC,-8.5,-37.0,0.7,-5.5,-2.9,7.8
CNC(=S)N1CCC(NC(=O)C23CC4CC(CC(C4)C2)C3)CC1,56.4*,-19.7,0.3,-4.4,3.8,-5.6
O=C(O)COCC(=O)Nc1ccc2c(c1)ncn2CCc1ccccc1,57.5*,-2.7,3.1,-9.4,-5.3,0.6
Cc1ccccc1C(=O)Nc1ccc2c(c1)OCCO2,12.5,32.1,2.1,-2.1,nt,nt
Cc1ccc2[nH]c(=O)c3cc(C(=O)N(C)c4ccc(C)c(C)c4)sc3c2c1,58.5*,-0.9,0.1,-3.0,12.2,-5.7
COc1ccc2c3c(cccc13)N(C)N=C2C,61.6*,-1.0,-16.3,-14.2,32.7,11.4
O=C(NC1CCCC1)c1cc(-c2ccc(Cl)cc2Cl)on1,2.7,13.0,2.0,0.1,nt,nt
COc1ccc(-c2c(-c3ccc4c(c3)OCO4)noc2C)cn1,4.7,8.1,-0.3,11.3,nt,nt
COC(c1ccccc1)c1nnc(CCC(=O)N2CCN(C3CCCC3)CC2)o1 (stereo not given),68.6*,1.1,0.8,-6.5,17.1,-7.6
CSc1cccc(NC(=S)N(Cc2ccc(C)cc2)Cc2ccccn2)c1,54.0*,4.3,0.0,-0.2,-7.6,-9.4
C[C@H](CO)N1C[C@H](C)[C@H](CN(C)Cc2ccc(-c3ccccc3)cc2)Oc2ccc(NS(=O)(=O)c3ccccc3)cc2CC1=O,-4.7,5.4,-2.6,27.3,nt,nt
CC(C)Nc1ccc(Cl)cc1[N+](=O)[O-],nt,-1.8,nt,nt,nt,nt
CC(=O)c1ccc(N2CC(C)(C)C2=O)cc1,-11.7,-11.1,-0.6,-2.7,nt,nt
Cc1cccc2cc(CN(CC3CCCO3)C(=O)NC3CCCCC3)c(=O)[nH]c12 (stereo not given),-6.5,11.4,2.3,3.8,0.3,-3.8
SMILES,Arr AP2 block,GASC-1 inh,SENP1 inh,FAS TE block,Arr-AP2 CP1,GST-FITC bead
CC(=O)N/N=C\c1ccccc1OC/C=C/c1ccccc1,57.6*,7.7,-0.2,-4.0,-11.8,-4.6
O=C(CS(=O)(=O)c1ccccc1)Nc1ccc(N2CCOCC2)cc1,60.1*,7.3,2.9,-0.5,-5.7,-3.0
COc1ccc(OCC(=O)Nc2ccc3c(c2)OCO3)cc1,12.9,6.1,-1.3,-1.2,nt,nt
O=C(CCN1C(=O)c2ccccc2C1=O)Nc1cccc(S(=O)(=O)N2CCCCC2)c1,1.3,6.5,-2.3,8.8,nt,nt
COCc1ccc2oc(C(=O)O)cc2c1,-3.5,-2.6,-0.5,-4.4,nt,nt
O=C(Nc1ccc2c(c1)OCCO2)c1coc2ccccc2c1=O,89.4*,-2.4,-50.3,-10.6,3.8,-4.4
Cc1cccc2cc(CN(Cc3ccco3)C(=O)NC3CCCCC3)c(=O)[nH]c12,26.9,9.3,-1.0,4.8,5.7,-2.3
N#CCC(=O)N/N=C\c1cccc(OC/C=C/c2ccccc2)c1,-5.0,-3.5,1.9,-42.2,nt,nt
CC(C)CCSc1nc2[nH]ncc2c(=O)[nH]1,59.0*,0.3,1.1,-9.5,4.7,5.8
CCOc1ccc(C(C(=O)NC2CCCCC2)N(C(=O)c2ccco2)c2ccc(-n3cnnn3)c(C)c2)cc1 (stereo not given),100.5*,18.1,0.4,28.5,-19.5,-3.9
O=c1c2c3c(sc2nc2n1CCCCC2)CCC3,104.3*,2.7,-7.5,-8.9,-2.6,-4.7
CC1CCN(S(=O)(=O)N2CCC(C(=O)O)CC2)CC1,56.5*,0.1,3.0,-7.2,19.6,-3.9
Cc1occc1C(=O)NCc1cccs1,77.9*,-0.1,-0.4,-7.2,9.5,0.2
CC(C)c1ccc(NC(=O)Nc2cnccn2)cc1,-6.6,-3.4,0.1,1.9,-2.1,-4.5
Cc1ccc(S(=O)(=O)N(C)C)cc1-n1c(SCC(=O)Nc2ccc(F)cc2Cl)nc2ccccc2c1=O,11.0,-3.2,0.7,23.3,nt,nt
COc1ccc(C2C(C(C)=O)=C(C)N=c3s/c(=C\c4cc(C)n(C)c4C)c(=O)n32)c(OC)c1 (stereo not given),13.3,1.2,-19.5,-119.5,nt,nt
CCOC(=O)C1(Cc2cccc(Cl)c2)CCCN(C(=O)c2cn[nH]c2)C1 (stereo not given),66.8*,8.3,0.1,-7.3,4.4,-8.2
COc1ccc(OC)c2c1C(=O)C(Cl)=C(Cl)C2=O,86.8*,-30.0,-41.2,30.3,72.3*,27.7
CCOc1ccc(/C=C2/Sc3ccc(C(=O)N4CCOCC4)cc3N(C)C2=O)cc1OC,44.7,-36.4,-0.1,-1.2,nt,nt
COc1cccc(C(=O)Nc2cc3c(cc2N2CCCC2)n(C)c(=O)n3C)c1,11.8,-22.1,-2.7,0.0,1.0,-11.5
CCOC(=O)[C@H]1[C@H]2COc3ccc(Br)cc3[C@@H]2N2C(=O)[C@H](C)NC(=O)[C@@]12C,6.3,-9.1,-2.0,-11.0,nt,nt
O=c1cc(CO)[nH]cc1OCc1ccccc1,61.5*,-7.0,1.3,-3.9,-4.9,-4.6
